PMC3177239 (The Biochemical journal, 2011)

How the values were obtained:
[1] = test system: pig tracheal submucosal glands; assay: Pig tracheal submucosal glands fluid secretion
Summary of the method: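 Pig tracheas collected within 1 h postmortem into ice-cold Krebs-Ringer bicarbonate buffer (1 μM indomethacin) gassed with 95% O2/5% CO2. Serosal side bathed at 37 °C. Agents were diluted in warm gassed buffer and added serosally after basal secretion was recorded. Carbachol 10 μM was added at the end to confirm viability. Rate was taken as the volume-vs-time slope (R² > 0.8): 10-min basal, 25-min stimulated. 11 pigs, 11–43 glands, mean ± s.e.m.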

[2] = test system: cAMP levels in Calu-3 cells; assay: Ratiometric FRET cAMP measurement; assay type: cell-based; conditions: CO-068 50 μM or FSK 10 μM added after baseline
Summary of the method: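 Calu-3 cells were transiently transfected (Lipofectamine) with the CFP-EPAC-YFP sensor and grown on glass-bottom dishes. Cells were washed twice and held in HBSS, in the dark at room temperature, on an inverted microscope. After baseline, time-lapse images were taken every 1 min (100–300 ms exposure) with an EM-CCD camera. The background-subtracted CFP/FRET emission ratio came from 10–20 regions in 3–5 cells. n = 4–5 separate experiments, mean ± s.e.m.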

Compound | Increase in mean fluid secretion rate compared to basal secretion rate ([1]; FSK 10 μM or CO-068 50 μM, over 25 min) [fold] | Increase in cAMP levels (CFP/FRET emission ratio) [2] [fold] | Effect on FSK-induced fluid secretion ([1]; CFTRinh-172 50 μM plus FSK 10 μM)
C=C[C@@]1(C)CC(=O)[C@]2(O)[C@@]3(C)[C@@H](O)CCC(C)(C)[C@@H]3[C@H](O)[C@H](OC(C)=O)[C@@]2(C)O1 [FSK, forskolin] | 5 | 1.5 | –
O=C(O)c1ccc(/C=C2\SC(=S)N(c3cccc(C(F)(F)F)c3)C2=O)cc1 [CFTRinh-172] | – | – | markedly inhibited
